# Measurements as given in ChEMBL document CHEMBL4837261, “Optimization of TopoIV Potency, ADMET Properties, and hERG Inhibition of 5-Amino-1,3-dioxane-Linked Novel Bacterial Topoisomerase Inhibitors: Identification of a Lead with In Vivo Efficacy against MRSA” (J Med Chem, 2021).
# pIC50: −log10 of the molar value.
# Experiments:
# [1] = Metabolic stability in CD1 mouse liver microsomes assessed as intrinsic clearance at 2 uM measured up to 120 mins by LC-MS/MS analysis; format: ADME, Microsome; settings: 2 h
# [2] = Metabolic stability in CD1 mouse liver microsomes assessed as half life at 2 uM measured up to 120 mins by LC-MS/MS analysis; format: ADME, Microsome
# [3] = biological target: Voltage-gated inwardly rectifying potassium channel KCNH2 (Homo sapiens, UniProt Q12809); assay: Inhibition of human ERG
# In short: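 hERG channel inhibition was measured on the IonWorks Barracuda automated patch system. IC50 came from eight-point concentration–response curves with four replicates per concentration.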
# [4] = Plasma protein binding in mouse; format: ADME, cell-free; settings: read-out: PPB (converted)
# In short: (§1)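 Run at Charles River (Worcester). Plasma protein binding was measured in mouse, dog and human plasma. Thermodynamic solubility was measured in buffer at pH 7.4.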
# [5] = Plasma protein binding in dog; format: ADME, cell-free, Canis lupus familiaris; settings: read-out: PPB (converted); in short: as §1
# [6] = Plasma protein binding in human; format: ADME, cell-free; settings: read-out: PPB (converted); in short: as §1
# [7] = Thermodynamic solubility of the compound at pH 7.4; format: physicochemical; settings: buffer, read-out: Therm_solubility; in short: as §1
# [8] = system: Staphylococcus aureus; assay: Antibacterial activity against fluoroquinolone-resistant methicillin-resistant Staphylococcus aureus by CLSI method; format: functional
# In short: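 MICs against ciprofloxacin-resistant MRSA USA300, determined following CLSI guidelines. Each determination was run at least in triplicate, and observed ranges were reported where appropriate.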
# [9] = system: Staphylococcus aureus; assay: Antibacterial activity against Staphylococcus aureus ATCC 29213 by CLSI method; format: functional
# [10] = system: Staphylococcus aureus; assay: Antibacterial activity against methicillin-resistant Staphylococcus aureus USA300 by CLSI method; format: functional
# [11] = system: Staphylococcus aureus; assay: Antibacterial activity against cystic fibrosis isolate Staphylococcus aureus by CLSI method; format: functional
# [12] = system: Staphylococcus aureus; assay: Antibacterial activity against Staphylococcus aureus by CLSI method; format: functional
# In short: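 MICs were determined by broth microdilution per CLSI guidelines, in triplicate at minimum. Strains were S. aureus ATCC 29213, MRSA USA300 and a cystic fibrosis respiratory isolate, and ranges are given where seen.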
# [13] = system: Enterococcus sp.; assay: Antibacterial activity against Enterococcus sp. by CLSI method; format: functional
# [14] = system: Streptococcus pneumoniae; assay: Antibacterial activity against Streptococcus pneumoniae by CLSI method; format: functional
# [15] = system: Acinetobacter baumannii; assay: Antibacterial activity against Acinetobacter baumannii by CLSI method; format: functional
# [16] = system: Bacillus anthracis; assay: Antibacterial activity against Bacillus anthracis by CLSI method; format: functional
# [17] = biological target: DNA gyrase (Staphylococcus aureus, UniProt P0A0K8+P20831); assay: Inhibition of Staphylococcus aureus Gyrase supercoiling activity assessed as reduction in supercoiling pBR322 DNA by measuring relaxation by bromophenol blue staining based TAE gel method; format: protein-complex assay
# [18] = biological target: Topoisomerase IV (Staphylococcus aureus, UniProt P0C1S7+P0C1U9); assay: Inhibition of Staphylococcus aureus topoisomerase IV decatenation activity using kDNA as substrate by ethidium bromide/bromophenol blue staining based agarose gel electrophoresis analysis; format: protein-complex assay
# [19] = system: Staphylococcus aureus; assay: Antibacterial activity against Staphylococcus aureus 3527 by CLSI method; format: functional
# [20] = system: Staphylococcus aureus; assay: Antibacterial activity against Staphylococcus aureus harbouring GyrA D83N mutant by CLSI method; format: functional
# [21] = Growth inhibition of human K/VP.5 cells incubated for 48 hrs by NBTI cell counting analysis; format: functional; settings: K562, 48 h
# [22] = system: Staphylococcus aureus; assay: Selectivity index, ratio of IC50 for inhibition of Staphylococcus aureus topoisomerase IV decatenation activity to IC50 for inhibition of Staphylococcus aureus DNA gyrase supercoiling activity
# In short: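 Both IC50s were measured in gel-based assays with S. aureus enzymes: supercoiling inhibition for DNA gyrase and decatenation inhibition for TopoIV. The ratio is TopoIV IC50 divided by gyrase IC50.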
# [23] = system: HepaRG; assay: Cytotoxicity against human HepaRG cells at 100 uM by ATP depletion assay; format: cell-based
# In short: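 An ATP depletion read-out in HepaRG cells gave cytotoxicity across 0.01–100 μM, reported as % cytotoxicity at 100 μM.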
# [24] = biological target: 5-hydroxytryptamine receptor 2B (Homo sapiens) (UniProt P41595); assay: Displacement of [3H]Lysergic acid diethylamide from human recombinant 5HT2B receptor expressed in CHO-K1 cells at 100 uM by radioligand binding assay; format: cell-based
# [25] = biological target: Acetylcholinesterase (Homo sapiens) (UniProt P22303); assay: Inhibition of human recombinant acetylcholinesterase receptor expressed in HEK293 cells at 100 uM by spectrophotometry; format: cell-based
# [26] = Permeability of the compound from apical to basolateral side in human Caco-2 cells; format: ADME, cell-based; settings: read-out: permeability
# [27] = Permeability of the compound from basolateral to apical side in human Caco-2 cells; format: ADME, cell-based; settings: read-out: permeability
# In short: (§2)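 Run at RTI International. Covers plasma protein binding (mouse, human; percent free), CACO-2 permeability and efflux, and microsomal stability (mouse and human microsomes) giving half-life.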
# [28] = Metabolic stability in CD1 mouse microsomes assessed as half life; format: ADME, Microsome
# [29] = Metabolic stability in human microsomes assessed as half life; format: ADME, Microsome; in short: as §2
# [30] = biological target: CYP1A2 (Homo sapiens, UniProt P05177); assay: Inhibition of CYP1A2 (unknown origin) at 10 uM relative to control; format: ADME
# [31] = biological target: CYP2B6 (Homo sapiens, UniProt P20813); assay: Inhibition of CYP2B6 (unknown origin) at 10 uM relative to control; format: ADME
# [32] = biological target: CYP2C8 (Homo sapiens, UniProt P10632); assay: Inhibition of CYP2C8 (unknown origin) at 10 uM relative to control; format: ADME
# [33] = biological target: CYP2C9 (Homo sapiens, UniProt P11712); assay: Inhibition of CYP2C9 (unknown origin) at 10 uM relative to control; format: ADME
# [34] = biological target: CYP2C19 (Homo sapiens, UniProt P33261); assay: Inhibition of CYP2C19 (unknown origin) at 10 uM relative to control; format: ADME
# [35] = biological target: CYP2D6 (Homo sapiens, UniProt P10635); assay: Inhibition of CYP2D6 (unknown origin) at 10 uM relative to control; format: ADME
# [36] = Half life in ICR (CD-1) mouse at 10 mg/kg, iv measured up to 1440 mins by LC-MS/MS analysis; format: ADME, organism-based; settings: in vivo
# In short: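 Male ICR (CD-1) mice, 22 ± 2 g, given the free base in DMSO/Solutol HS-15/0.9% NaCl (5/5/90, v/v/v), IV at 10 mg/kg or PO at 50 mg/kg; 24 mice per route, three per timepoint. Plasma was taken by cardiac puncture at 3–1440 min (IV) or 10–1440 min (PO), measured by LC-MS/MS, and parameters were derived by noncompartmental analysis.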
structure (smiles),measurement,setting,value
COc1ccc2ncc(F)c(C(O)C[C@H]3OC[C@H](NCc4ccc5c(c4)OCCO5)CO3)c2c1 (mixture of isomers),intrinsic clearance (CLint),[1],835 µL/min/mg
same,half-life at 2 µM,[2],6.54 min
same,pIC50,[3],5.10
same,fraction unbound,[4],0.11
same,fraction unbound,[5],0.11
same,fraction unbound,[6],0.11
same,solubility thermodynamic,[7],186 µM
same,MIC,[8],0.25 µg/mL
same,MIC,[9],0.125 µg/mL
same,MIC,[10],0.125 µg/mL
same,MIC,[11],0.125 µg/mL
same,MIC50,[12],0.12 µg/mL
same,MIC50,[13],0.12 µg/mL
same,MIC50,[14],1 µg/mL
same,MIC50,[15],32 µg/mL
same,MIC50,[16],2 µg/mL
same,MIC90,[16],8 µg/mL
same,pIC50,[17],7.19
same,pIC50,[18],5.26
same,MIC,[19],0.125 µg/mL
same,MIC,[20],2 µg/mL
same,pIC50,[21],4.62
COc1ccc2ncc(F)c(C(O)C[C@H]3OC[C@H](NCc4cc5c(nn4)OCCS5)CO3)c2n1 (mixture of isomers),MIC,[9],0.5 µg/mL
same,MIC,[10],1 µg/mL
same,MIC,[11],0.5 µg/mL
same,pIC50,[17],6.62
same,pIC50,[18],4.96
same,Ratio IC50,[22],47
same,MIC,[19],0.5 µg/mL
same,MIC,[20],8 µg/mL
same,Activity,[23],17%
same,inhibition,[24],> 45%
same,inhibition,[25],> 45%
same,Papp A→B,[26],7.85 ×10⁻⁶ cm/s
same,Papp B→A,[27],94.8 ×10⁻⁶ cm/s
same,half-life,[28],21 min
same,half-life,[29],26 min
same,inhibition at 10 µM,[30],> 50%
same,inhibition at 10 µM,[31],> 50%
same,inhibition at 10 µM,[32],> 50%
same,inhibition at 10 µM,[33],> 50%
same,inhibition at 10 µM,[34],> 50%
same,inhibition at 10 µM,[35],> 50%
COc1ccc2ncc(F)c(C[C@H](O)[C@@H]3CC[C@@H](NCc4cc5c(nn4)OCCS5)CO3)c2n1,half-life,[36],18.6 min
